The test system of experiment [1] is Mus musculus. Put plainly: Induction of stress related behaviour in ddY mouse assessed as increase in cumulative grooming time at 200 nmol administered intranasally and measured after 3 hrs by open field test. It is filed as functional. The conditions noted are these: route nas.
The test system of experiment [2] is Mus musculus. As to the kind of experiment: Effect on total distance travelled in ddY mouse at 200 nmol administered intranasally and measured after 45 mins by open field test. The conditions noted are these: route nas. It is filed as functional. Summed up:
(§1)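 Open field (40 × 40 × 50 cm) with video tracking at 45 min and 24 h after i.n. dosing (200 nmol); total distance, cumulative grooming time, and inner ratio (% time in central 20 × 20 cm zone) scored. N = 8, mean ± SD; two-way repeated measures ANOVA, Tukey–Kramer.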

Experiment [3] concerns Mus musculus. Put plainly: Suppression of appetite in ddY mouse assessed as body weight at 200 nmol administered intranasally on days 0 to 2 and measured for 3 days relative to day 0. The conditions noted are these: route nas, time 3 day. It is filed as functional. Summed up:
(§2)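 Daily i.n. dosing (200 nmol) or saline vehicle on days 0–2 in individually housed mice; body weight (relative to day 0), daily food intake and water intake recorded daily. N = 8, mean ± SD; two-way repeated measures ANOVA with Tukey–Kramer test.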

Experiment [4] relates to Mus musculus. As to the kind of experiment: Suppression of appetite in ddY mouse assessed as decrease in daily food intake at 200 nmol administered intranasally on day 0 to 2 and measured on days 1 to 3. It is filed as functional, organism-based. The conditions noted are these: route nas, time 3.0 day. In outline: as §2
Experiment [5] relates to Mus musculus. Put plainly: Induction of anxiety-like behaviour in ddY mouse assessed as decrease in inner ratio at 200 nmol administered intranasally and measured after 45 mins by open field test. It is filed as functional. The conditions noted are these: route nas. Summed up:
as §1

Experiment [6] concerns Mus musculus. Put plainly: Suppression of appetite in ddY mouse assessed as decrease in food consumption at 200 nmol administered intranasally as single dose on day 0 and measured on day 1. In kind it is functional, organism-based. The conditions noted are these: route nas, time 1.0 day. Summed up: (§3)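 Single i.n. dose (200 nmol) or saline vehicle given on day 0; mice housed individually, with body weight, food and water consumed recorded daily. N = 8 per group, mean ± SD; two-way repeated measures ANOVA followed by Tukey–Kramer test.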

Experiment [7] has as its system Mus musculus. Put plainly: Induction of stress related behaviour in ddY mouse assessed as increase in cumulative grooming time at 200 nmol administered intranasally and measured after 24 hrs by open field test. In kind it is functional. The conditions noted are these: route nas. Summed up:
as §1

Experiment [8] has as its system Mus musculus. Put plainly: Effect on total distance travelled in ddY mouse at 200 nmol administered intranasally and measured after 3 hrs by open field test. It is filed as functional. The conditions noted are these: route nas.
For experiment [9], the system named is Mus musculus. Put plainly: Suppression of appetite in ddY mouse assessed as decrease in body weight gain at 200 nmol administered intranasally as single dose on day 0. It is filed as functional, organism-based. The conditions noted are these: route nas. In outline:
as §3

For experiment [10], the system named is Mus musculus. As to the kind of experiment: Induction of stress related behaviour in ddY mouse assessed as increase in cumulative grooming time at 200 nmol administered intranasally and measured after 45 mins by open field test. In kind it is functional. The conditions noted are these: route nas. In outline:
as §1

Experiment [11] deals with Mus musculus. Put plainly: Induction of anxiety-like behaviour in ddY mouse assessed as decrease in inner ratio at 200 nmol administered intranasally and measured after 24 hrs by open field test. In kind it is functional. The conditions noted are these: route nas. In outline: as §1
In experiment [12] the test system is Mus musculus. Put plainly: Suppression of plasma prolactin level in C57BL/6J mouse assessed as prolactin level at 20 nmol administered intranasally by ELISA (reference value: 0.45 +/-0.14 ng/ml). In kind it is functional. The conditions noted are these: route nas.
For experiment [13], the system named is Mus musculus. As to the kind of experiment: Induction of anxiety-like behaviour in ddY mouse assessed as decrease in inner ratio at 200 nmol administered intranasally and measured after 3 hrs by open field test. It is filed as functional. The conditions noted are these: route nas.
Experiment [14] relates to Mus musculus. Put plainly: Suppression of restrain stress-induced plasma prolactin level in C57BL/6J mouse at 200 nmol administered intranasally followed by exposure to restraint stress for 40 mins by ELISA. The conditions noted are these: route nas. In kind it is functional, organism-based. For orientation: ELISA stands for enzyme-linked immunosorbent assay.
Experiment [15] concerns Mus musculus. Put plainly: Suppression of restrain stress-induced plasma prolactin level in C57BL/6J mouse assessed as prolactin level at 20 nmol administered intranasally followed by exposure to restraint stress for 40 mins by ELISA (reference value: 2.04 +/-0.95 ng/ml). In kind it is functional. The conditions noted are these: route nas.
Experiment [16] has as its system Mus musculus. Put plainly: Effect on water intake in ddY mouse at 200 nmol administered intranasally as single dose on day 0 and measured for 3 days. In kind it is functional. The conditions noted are these: route nas, time 3.0 day. Summed up:
as §3

Experiment [17] has as its system Mus musculus. As to the kind of experiment: Suppression of restrain stress-induced plasma prolactin level in C57BL/6J mouse at 20 nmol administered intranasally and 50 mins later exposure to restraint stress for 40 mins by ELISA. It is filed as functional, organism-based. The conditions noted are these: route nas, time 90.0 min.
The test system of experiment [18] is Mus musculus. As to the kind of experiment: Increase in water intake in ddY mouse at 200 nmol administered intranasally on days 0 to 2 and measured on days 4 to 5. It is filed as functional. The conditions noted are these: route nas, time 4-5 day. In outline: as §2

Calls of active or inactive are those of the source. No cut-off for these calls is given here. Non-standard residues stand in square brackets, D forms with d. Residues, ends and D or L forms follow the SMILES beside them. *: point of attachment. Propanoyl(3-cHex) = O=C(CCC1CCCCC1)*; Dab = NCC[C@H](N)C(=O)O

The source of these data is ChEMBL document CHEMBL5344459, “Suppressive Effects of Neuromedin U Receptor 2-Selective Peptide Agonists on Appetite and Prolactin Secretion in Mice” (2024).

Regarding `CC(C)C[C@H](NC(=O)CCC1CCCCC1)C(=O)N[C@@H](CC(C)C)C(=O)N[C@@H](CCN)C(=O)N1CCC[C@H]1C(=O)N[C@@H](CCCNC(=N)N)C(=O)N[C@@H](CC(N)=O)C(N)=O` ({Propanoyl(3-cHex)}-LL[Dab]PRN-NH2), the outcome with Mus musculus [1], with Mus musculus [2], in the experiment on Mus musculus [7], in the experiment with Mus musculus [8], in the experiment with Mus musculus [11] and in the experiment on Mus musculus [13] was inactive. Further, the outcome in the experiment on Mus musculus [16] was inactive. For the same compound, the Activity with Mus musculus [3] is below 100%; in the experiment on Mus musculus [12], below 0.15 ng/mL; in the experiment on Mus musculus [15] it was 0.49 ng/mL. Besides, the inhibition entry in the experiment on Mus musculus [4], with Mus musculus [6], in the experiment on Mus musculus [9] and in the experiment with Mus musculus [14] was “Active” in each case. Also, the outcome with Mus musculus [5], with Mus musculus [10] and in the experiment on Mus musculus [18] was Active. For the same compound, the inhibition result with Mus musculus [17] was “inactive”.
